The target of test [1] is Carboxy-terminal domain RNA polymerase II polypeptide A small phosphatase 1 (Homo sapiens) (UniProt Q9GZU7). Kind of test: SCP1 melting temperature change from compounds – biophysical, differential scanning fluorimetry, orthogonal assay for Scp-1 inhibitor project, confirmation (AID 540329).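 Further: 0% = Tm of DMSO wells and 100% = Tm with sodium orthovanadate.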 The note with it: Recombinant SCP1, Sypro Orange thermal shift Tm; at 40 µM; stronger effect = higher value. In a few lines:
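Test system: human Scp-1 phosphatase catalytic domain, residues 76-261. Input: Scp-1 from 10 µM stock. Incubation: Heating 20-95 °C, 0.03 °C/s ramp. Control set: vanadate reference. Buffer or medium: Tris acetate buffer at pH 5.5, with MgCl2 and Tween-20. Detection: differential scanning fluorimetry.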
A general note: In DSF a fluorescence change marks the thermal transition of the protein.

A short description of test [2]: HIF-2a driven luciferase blockers, single dose – luminescence, 786-0 RCC cells, confirmation (AID 651580;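 active means mean inhibition across four replicates of at least 40 percent at the single tested concentration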). Conditions: HIF-2a luciferase reporter luminescence, overnight, at 18.8 µM, stronger effect = higher value.
Test [3] can be described thus: HIF-1a luciferase reporter signal reduction – MiaPaCa-2 cells, single concentration, counter-screen for HIF-2a inhibitor project, confirmation (AID 651589;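 active means mean inhibition of the reporter signal across four replicates at the single tested dose of 50% or more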). The note with it: MiaPaCa-2 HIF-1a luciferase reporter, desferoxamine, overnight; at 18.8 µM; stronger effect = higher value.
Test [4] is described as follows: MLLE domain peptide-binding blockers, IC50 – biochemical, fluorescence polarization, FITC-PAM2 peptide, dose response (AID 602259;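 active means mean IC50 at or below a set limit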). The note with it: GST-MLLE/FITC-PAM2 peptide binding.
Test [5] can be described thus: inhibition of PEG-3 promoter luciferase signal – cell-based, HeLa, luciferase reporter, single concentration, confirmation (AID 602417;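 active means at 20 µM dose, 40% or more inhibition averaged across four replicates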). The note with it: HeLa PEG-Prom luciferase reporter, luminescence, overnight; at 20 µM; stronger effect = higher value.
The target in test [6] is PEG-3 (UniProt Q6IN02). Kind of test: inhibition of PEG-3 promoter-driven reporter – cell-based, HeLa, luciferase, CREF/GAPDH counter-screen panel, dose response (AID 624167). The note with it: CREF/GAPDH counter-screens; HeLa PEG-Prom luciferase reporter, overnight, run 1, dose range 1, at 100 µM (top of the series) unless noted. (In general: Counterscreens check selectivity or assay interference.)
PEG-3, sequence (Q6IN02 whole entry, looked up): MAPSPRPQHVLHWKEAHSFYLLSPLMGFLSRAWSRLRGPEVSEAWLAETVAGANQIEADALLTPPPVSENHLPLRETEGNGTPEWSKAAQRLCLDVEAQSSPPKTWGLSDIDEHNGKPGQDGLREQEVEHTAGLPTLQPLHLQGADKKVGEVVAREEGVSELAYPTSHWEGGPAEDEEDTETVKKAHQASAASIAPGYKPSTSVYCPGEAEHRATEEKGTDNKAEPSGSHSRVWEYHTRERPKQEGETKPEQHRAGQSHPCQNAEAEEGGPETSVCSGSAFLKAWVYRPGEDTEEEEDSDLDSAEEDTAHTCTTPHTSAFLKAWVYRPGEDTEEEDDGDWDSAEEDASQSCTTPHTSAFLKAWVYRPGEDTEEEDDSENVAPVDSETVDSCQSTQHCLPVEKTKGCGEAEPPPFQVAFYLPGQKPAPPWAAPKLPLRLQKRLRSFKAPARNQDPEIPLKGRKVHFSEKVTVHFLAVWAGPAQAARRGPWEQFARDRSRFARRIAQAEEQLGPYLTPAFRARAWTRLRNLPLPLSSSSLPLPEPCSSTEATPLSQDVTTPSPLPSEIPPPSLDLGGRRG

Test [7] addresses PEG-3 (UniProt Q6IN02). The test is described as above. Conditions: CREF/GAPDH counter-screens; HeLa PEG-Prom luciferase reporter, overnight, run 2, dose range 1, at 100 µM (top of the series) unless noted.
Test [8] concerns Rat fibroblasts (CREF). The test is described as above. Conditions: CREF/GAPDH counter-screens; run 1, dose range 1, at 100 µM (top of the series).
Test [9] relates to Rat fibroblasts (CREF). The description is as above. Conditions: CREF/GAPDH counter-screens; run 2, dose range 1, at 100 µM (top of the series).
Test [10] can be described thus: NF-kB reporter suppression in CF airway cells – cell-based, GFP fluorescence, single concentration, confirmation (AID 602472; in the data active means inhibition above about 40%;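 further: stimulus PAF is a Pseudomonas aeruginosa filtrate and not platelet activating factor; plate controls were DMSO wells with stimulus for no effect and unstimulated DMSO wells for full effect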). The note with it: KKLEB CF airway cells, PAF-induced NF-kB-GFP fluorescence, overnight; at 5 µM; stronger effect = higher value. The gist of the method: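 Material: KKLEB immortalized cystic fibrosis airway epithelial cells with NFkB-GFP reporter; Buffer or medium: medium with 2% FBS for cells, serum-free medium for stimulus; Times: 2 h pretreatment, overnight stimulation; Signal: GFP fluorescence; Compound dosing: 5 µM single dose.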

Each structure is given as a SMILES string. For some assays here: Results with a measured potency or affinity are listed apart. This is one part of the list. Active and inactive are the calls of the source.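 How the source made its calls, unless noted: active means substances whose mean melting-temperature shift, as a percentage of the reference inhibitor's shift, reaches about 5.3% (limit read from the data); inactive means the rest.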

Carboxy-terminal domain RNA polymerase II polypeptide A small phosphatase 1 (Homo sapiens), sequence (Q9GZU7 76-261 limits assumed): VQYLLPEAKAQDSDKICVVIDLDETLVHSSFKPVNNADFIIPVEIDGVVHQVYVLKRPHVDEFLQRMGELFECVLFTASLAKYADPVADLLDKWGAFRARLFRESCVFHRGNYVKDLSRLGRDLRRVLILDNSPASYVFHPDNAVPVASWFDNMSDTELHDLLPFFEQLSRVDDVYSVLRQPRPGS

On to `Cc1oc2c(C)c3oc(=O)c(CC(=O)N[C@@H](CC(C)C)C(=O)N[C@@H](Cc4ccccc4)C(=O)O)c(C)c3cc2c1C`, for which, in test [1], the thermal shift relative to vanadate control is -12.3% (inactive).

As a reminder, the inhibition is the change of the read-out against control, counted positive when it falls. As for `Cc1c(CCC(=O)O)c(=O)oc2c(C)c(OCc3ccccc3Cl)ccc12`, in [1], the thermal shift relative to vanadate control was -3.47% (inactive). For the same compound, the results for the inhibition in test [2] and in test [3] were 63.3% (active) and 46.2% (inactive), respectively.

Take `Cc1cc(/C=C2\SC(=O)N(C)C2=O)c(C)n1-c1cccc(C(=O)O)c1`: the thermal shift relative to vanadate control in [1] is 1.65% (inactive).

Take `Cc1ccc(NC(=O)c2cc(-c3ccc(C)o3)nc3ccccc23)nc1`: the thermal shift relative to vanadate control in test [1] is 5.81% (active).

Consider `C=Cc1ccc(C(=O)N2CCCC(CCC(=O)N3CCN(c4ccccn4)CC3)C2)cc1` (stereo not drawn), for which the thermal shift relative to vanadate control in test [1] was -35.8% (inactive).

In the case of `O=c1[nH]n(-c2ccc([N+](=O)[O-])cc2)c(=O)c2ccccc12`, in test [1], the thermal shift relative to vanadate control was 2.78% (inactive).

As to `O=C(COc1ccc(-n2cnnn2)cc1)Nc1ccccc1Cl`, the thermal shift relative to vanadate control in [1] was -5.03% (inactive).

As for `CS(=O)(=O)C1=NN2C(=N)/C(=C\c3ccc(OCCOc4ccccc4)cc3)C(=O)N=C2S1`, the thermal shift relative to vanadate control in test [1] was 280% (active).

For the compound `CC(C)CCOc1ccc(C(=O)C[N+]2(C)CCOCC2)cc1`, in [1], the thermal shift relative to vanadate control was -16.6% (inactive).

In the case of `CN(c1ccccc1)S(=O)(=O)c1ccc(Cl)c(C(=O)OCC(=O)NCc2ccco2)c1`, in test [1], the thermal shift relative to vanadate control was -14.8% (inactive).

Regarding `C[n+]1ccc(C(=O)NCc2ccccc2)cc1`, the thermal shift relative to vanadate control in test [1] is -7.9% (inactive).

For orientation: IC50 means the point on the concentration scale where inhibition reaches its midpoint. As to `C[c-]1[c-](C)[c-](C)[c-](C)[c-]1C.[Fe].c1cc2nccc(N3CCCC3)[c-]2c1` (stereo not drawn), in [4], the IC50 is > 66 µM (inactive).

Turning to `C=C1c2cccc(OC)c2O[C@H](C(=O)OCC)[C@@H]1CCCCCC`, in test [1], the thermal shift relative to vanadate control is -6.9% (inactive).

For `O=S(=O)(Nc1ccccc1Cl)c1cccc2nsnc12`, the thermal shift relative to vanadate control in test [1] was -16.9% (inactive).

`O=C(Nc1cccnc1)c1cc2cc(Br)ccc2oc1=O`: the thermal shift relative to vanadate control in test [1] is 0.88% (inactive).

For the compound `O=C(Nc1cccc(F)c1)c1cc(-c2ccco2)nc2ccccc12`, the thermal shift relative to vanadate control in test [1] was -0.45% (inactive).

Regarding `N#Cc1c(-c2cccs2)nc(SCC(=O)c2ccc(Br)cc2)[nH]c1=O`, the thermal shift relative to vanadate control in test [1] is -2.02% (inactive).

Turning to `O=C(c1cc2c(s1)CCC2)N1CCN(c2ccccc2)CC1`, the thermal shift relative to vanadate control in test [1] is -14.1% (inactive).

With `C[C@H](CO)N1C[C@H](C)[C@H](CN(C)C(=O)Nc2ccc(C(F)(F)F)cc2)Oc2c(NC(=O)c3ccncc3)cccc2C1=O`, the thermal shift relative to vanadate control in [1] was 1.36% (inactive).

As to `CCCc1nc(-c2cc3cc(C)ccc3[nH]c2=O)no1`, in [1], the thermal shift relative to vanadate control was -30.4% (inactive).

For `O=C(Nc1cc(S(=O)(=O)N2CCCCC2)ccc1Cl)C1COc2ccccc2O1` (stereo not drawn), the thermal shift relative to vanadate control in test [1] was -12% (inactive).

For the compound `O=C1NN(c2ccccc2)C(=O)/C1=C/c1ccc(-c2cccc(C(=O)O)c2)o1`, the thermal shift relative to vanadate control in test [1] was 14.3% (active).

As to `O=C(c1ccc(CS(=O)(=O)c2ccccc2)o1)N1CCN(c2ccccc2)CC1`, in [1], the thermal shift relative to vanadate control was -3.55% (inactive).

On to `Cc1ccc(NC(=O)COc2ccc(/C=N\NC(=O)c3cccnc3)cc2)cc1C`, for which, in test [1], the thermal shift relative to vanadate control was -4.33% (inactive).

As for `O=C(CCC(=O)N/N=C/c1ccc(Br)o1)N/N=C/c1ccc(Br)o1`, the thermal shift relative to vanadate control in test [1] was -1.53% (inactive).

For the compound `COc1cccc(NC(C)=[N+](C)CCNS(=O)(=O)c2ccc(Cl)cc2)c1`, the thermal shift relative to vanadate control in [1] was -9.24% (inactive).

As for `COc1ccc(OCC(=O)NNC(=O)c2ccc(-c3ccccc3)cc2)cc1`, in test [1], the thermal shift relative to vanadate control was 2.47% (inactive).

Take `COc1cccc2c1C(=O)c1c(O)c3c(c(O)c1C2=O)CC(O)(C(C)=NNC(=O)c1ccc(Cl)c(Cl)c1)CC3OC1CC(N)C(O)C(C)O1` (stereo not drawn): the inhibition in [5] is 96.6% (active); in [6], 102%; in test [7], 101%; in test [8] it was 99.3%; in [9] it was 98.6%.

Consider `CN(Cc1ccccc1F)C(=O)C(Cc1ccccc1)NC(=O)c1ccccc1` (stereo not drawn), for which the inhibition is 48.7% (active) in [5], 98.9% in [6] and 95.1% in test [7].

Turning to `Cc1cc2nc(-c3ccco3)c(Cc3cccc(F)c3)n2c(C)c1Br`, the inhibition in test [10] was -41.6% (inactive).

The values above are taken from PubChem BioAssay.
